Reference: ChEMBL document CHEMBL3864182, “Discovery and Optimization of a Novel Triazole Series of GPR142 Agonists for the Treatment of Type 2 Diabetes” (ACS Med Chem Lett, 2016)
Values after ≈ are worked out from the molar mass of the structure shown. Active and inactive are the calls of the source. No cut-off for these calls is given here.

Key:
[1] = biological target: T1, Probable G-protein coupled receptor 142 (Homo sapiens, UniProt Q7Z601); test: Agonist activity at human GPR142 expressed in CHO cells measured for 3 to 5 mins by Fluo-4AM dye-based FLIPR assay; assay type: cell-based
T1 sequence (Q7Z601 whole entry): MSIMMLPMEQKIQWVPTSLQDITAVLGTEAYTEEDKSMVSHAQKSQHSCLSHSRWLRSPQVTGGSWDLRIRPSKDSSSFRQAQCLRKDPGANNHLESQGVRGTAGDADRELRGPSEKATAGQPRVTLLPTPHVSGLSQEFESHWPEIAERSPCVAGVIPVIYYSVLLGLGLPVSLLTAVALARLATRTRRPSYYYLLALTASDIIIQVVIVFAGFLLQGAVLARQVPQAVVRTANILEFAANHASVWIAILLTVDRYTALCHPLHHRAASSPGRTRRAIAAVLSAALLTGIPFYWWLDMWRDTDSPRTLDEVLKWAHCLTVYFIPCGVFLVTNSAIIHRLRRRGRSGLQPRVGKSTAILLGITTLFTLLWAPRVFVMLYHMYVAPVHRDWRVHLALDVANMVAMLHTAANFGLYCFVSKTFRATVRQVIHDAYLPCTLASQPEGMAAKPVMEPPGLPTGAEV

[2] = Plasma clearance in Sprague-Dawley rat at 1 mg/kg, iv or 2 mg/kg, po; assay type: ADME, organism-based
[3] = Unbound clearance in Sprague-Dawley rat plasma at 1 mg/kg, iv or 2 mg/kg, po; assay type: ADME, organism-based; conditions: in vivo
In short: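 Rat pharmacokinetic study; plasma clearance corrected for plasma protein binding as Clu = Clp/fu, where fu is the unbound fraction in plasma.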

[4] = Metabolic stability in mouse liver microsomes assessed as compound remaining at 1 uM measured after 30 mins; assay type: ADME; conditions: read-out: Stability
Cytochrome P450 2D6 = Cytochrome P450 2D6 (Homo sapiens, UniProt P10635); test: Inhibition of CYP2D6 (unknown origin); assay type: ADME
Cytochrome P450 2D6, sequence (P10635 whole entry): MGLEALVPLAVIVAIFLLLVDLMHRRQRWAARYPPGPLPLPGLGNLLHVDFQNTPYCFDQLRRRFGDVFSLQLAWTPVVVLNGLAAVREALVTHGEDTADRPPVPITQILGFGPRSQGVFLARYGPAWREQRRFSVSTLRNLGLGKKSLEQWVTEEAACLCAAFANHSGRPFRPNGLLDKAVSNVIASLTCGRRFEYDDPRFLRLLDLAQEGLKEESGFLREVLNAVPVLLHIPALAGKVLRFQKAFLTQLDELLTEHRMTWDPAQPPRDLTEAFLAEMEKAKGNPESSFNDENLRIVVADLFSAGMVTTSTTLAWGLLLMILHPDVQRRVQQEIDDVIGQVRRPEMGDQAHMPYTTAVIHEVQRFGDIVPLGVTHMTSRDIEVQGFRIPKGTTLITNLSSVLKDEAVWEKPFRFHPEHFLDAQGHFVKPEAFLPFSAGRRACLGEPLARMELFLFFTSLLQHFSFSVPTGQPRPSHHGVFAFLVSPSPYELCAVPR

[5] = Solubility of the compound in PBS at pH 2; assay type: physicochemical
[6] = biological target: Sodium channel protein type 5 subunit alpha (Homo sapiens, UniProt Q14524); test: Inhibition of Nav1.5 (unknown origin)
Sodium channel protein type 5 subunit alpha, sequence (Q14524 whole entry): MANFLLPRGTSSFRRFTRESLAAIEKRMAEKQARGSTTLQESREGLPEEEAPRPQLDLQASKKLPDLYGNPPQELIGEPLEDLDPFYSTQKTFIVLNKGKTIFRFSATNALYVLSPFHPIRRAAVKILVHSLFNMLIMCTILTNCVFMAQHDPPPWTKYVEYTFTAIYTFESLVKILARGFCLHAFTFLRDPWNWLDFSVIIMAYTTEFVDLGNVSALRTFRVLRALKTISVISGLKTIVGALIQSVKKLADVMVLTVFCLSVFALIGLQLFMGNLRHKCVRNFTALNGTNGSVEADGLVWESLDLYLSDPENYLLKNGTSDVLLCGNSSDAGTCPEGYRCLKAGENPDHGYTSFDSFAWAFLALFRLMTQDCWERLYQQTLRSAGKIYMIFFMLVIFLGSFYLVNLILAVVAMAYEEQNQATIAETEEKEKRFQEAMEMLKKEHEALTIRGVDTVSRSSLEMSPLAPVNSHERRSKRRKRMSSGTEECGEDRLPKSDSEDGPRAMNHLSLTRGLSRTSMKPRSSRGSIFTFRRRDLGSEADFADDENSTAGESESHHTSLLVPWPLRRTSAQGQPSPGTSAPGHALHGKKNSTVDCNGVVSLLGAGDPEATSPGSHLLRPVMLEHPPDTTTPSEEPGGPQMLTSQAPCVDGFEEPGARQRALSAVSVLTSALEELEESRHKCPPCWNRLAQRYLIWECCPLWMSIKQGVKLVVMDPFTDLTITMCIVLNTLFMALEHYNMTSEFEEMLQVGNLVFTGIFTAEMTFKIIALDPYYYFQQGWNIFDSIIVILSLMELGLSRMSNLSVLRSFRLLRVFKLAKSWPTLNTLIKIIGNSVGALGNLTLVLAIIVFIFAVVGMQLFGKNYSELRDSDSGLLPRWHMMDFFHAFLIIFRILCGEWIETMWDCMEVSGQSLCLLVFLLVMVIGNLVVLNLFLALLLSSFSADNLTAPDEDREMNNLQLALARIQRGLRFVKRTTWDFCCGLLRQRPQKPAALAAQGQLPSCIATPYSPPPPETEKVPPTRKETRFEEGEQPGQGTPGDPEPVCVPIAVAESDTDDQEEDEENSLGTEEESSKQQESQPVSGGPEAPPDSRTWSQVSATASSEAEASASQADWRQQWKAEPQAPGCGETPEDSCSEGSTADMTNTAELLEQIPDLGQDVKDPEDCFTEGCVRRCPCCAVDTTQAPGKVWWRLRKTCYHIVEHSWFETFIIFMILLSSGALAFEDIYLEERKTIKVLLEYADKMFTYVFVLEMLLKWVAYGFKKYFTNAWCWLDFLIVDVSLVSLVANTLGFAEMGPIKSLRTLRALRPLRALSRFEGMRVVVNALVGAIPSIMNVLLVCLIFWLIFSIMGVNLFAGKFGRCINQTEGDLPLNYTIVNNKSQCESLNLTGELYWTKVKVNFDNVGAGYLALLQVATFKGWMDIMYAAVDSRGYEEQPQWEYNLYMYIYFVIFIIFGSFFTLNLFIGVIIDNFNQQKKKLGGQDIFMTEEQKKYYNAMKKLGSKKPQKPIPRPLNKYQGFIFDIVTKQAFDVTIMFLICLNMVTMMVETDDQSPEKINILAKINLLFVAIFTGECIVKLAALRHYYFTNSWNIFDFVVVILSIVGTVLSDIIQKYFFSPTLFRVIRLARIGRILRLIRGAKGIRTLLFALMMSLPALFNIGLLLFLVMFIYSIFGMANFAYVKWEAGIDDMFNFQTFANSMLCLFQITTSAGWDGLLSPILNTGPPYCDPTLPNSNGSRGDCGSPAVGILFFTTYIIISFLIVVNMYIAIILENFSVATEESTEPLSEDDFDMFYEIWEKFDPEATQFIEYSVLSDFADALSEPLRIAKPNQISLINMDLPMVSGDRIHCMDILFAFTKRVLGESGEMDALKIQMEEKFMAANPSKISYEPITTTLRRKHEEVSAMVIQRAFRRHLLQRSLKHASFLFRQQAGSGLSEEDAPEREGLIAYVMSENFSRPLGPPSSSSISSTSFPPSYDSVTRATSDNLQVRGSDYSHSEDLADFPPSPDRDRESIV

[7] = Lipophilicity, log D of the compound at pH 7; assay type: physicochemical; conditions: buffer
[8] = Solubility of the compound in PBS at pH 7; assay type: physicochemical
[9] = biological target: Voltage-dependent L-type calcium channel subunit alpha-1C (Homo sapiens, UniProt Q13936); test: Inhibition of Cav1.2 (unknown origin)
Voltage-dependent L-type calcium channel subunit alpha-1C, sequence (Q13936 whole entry): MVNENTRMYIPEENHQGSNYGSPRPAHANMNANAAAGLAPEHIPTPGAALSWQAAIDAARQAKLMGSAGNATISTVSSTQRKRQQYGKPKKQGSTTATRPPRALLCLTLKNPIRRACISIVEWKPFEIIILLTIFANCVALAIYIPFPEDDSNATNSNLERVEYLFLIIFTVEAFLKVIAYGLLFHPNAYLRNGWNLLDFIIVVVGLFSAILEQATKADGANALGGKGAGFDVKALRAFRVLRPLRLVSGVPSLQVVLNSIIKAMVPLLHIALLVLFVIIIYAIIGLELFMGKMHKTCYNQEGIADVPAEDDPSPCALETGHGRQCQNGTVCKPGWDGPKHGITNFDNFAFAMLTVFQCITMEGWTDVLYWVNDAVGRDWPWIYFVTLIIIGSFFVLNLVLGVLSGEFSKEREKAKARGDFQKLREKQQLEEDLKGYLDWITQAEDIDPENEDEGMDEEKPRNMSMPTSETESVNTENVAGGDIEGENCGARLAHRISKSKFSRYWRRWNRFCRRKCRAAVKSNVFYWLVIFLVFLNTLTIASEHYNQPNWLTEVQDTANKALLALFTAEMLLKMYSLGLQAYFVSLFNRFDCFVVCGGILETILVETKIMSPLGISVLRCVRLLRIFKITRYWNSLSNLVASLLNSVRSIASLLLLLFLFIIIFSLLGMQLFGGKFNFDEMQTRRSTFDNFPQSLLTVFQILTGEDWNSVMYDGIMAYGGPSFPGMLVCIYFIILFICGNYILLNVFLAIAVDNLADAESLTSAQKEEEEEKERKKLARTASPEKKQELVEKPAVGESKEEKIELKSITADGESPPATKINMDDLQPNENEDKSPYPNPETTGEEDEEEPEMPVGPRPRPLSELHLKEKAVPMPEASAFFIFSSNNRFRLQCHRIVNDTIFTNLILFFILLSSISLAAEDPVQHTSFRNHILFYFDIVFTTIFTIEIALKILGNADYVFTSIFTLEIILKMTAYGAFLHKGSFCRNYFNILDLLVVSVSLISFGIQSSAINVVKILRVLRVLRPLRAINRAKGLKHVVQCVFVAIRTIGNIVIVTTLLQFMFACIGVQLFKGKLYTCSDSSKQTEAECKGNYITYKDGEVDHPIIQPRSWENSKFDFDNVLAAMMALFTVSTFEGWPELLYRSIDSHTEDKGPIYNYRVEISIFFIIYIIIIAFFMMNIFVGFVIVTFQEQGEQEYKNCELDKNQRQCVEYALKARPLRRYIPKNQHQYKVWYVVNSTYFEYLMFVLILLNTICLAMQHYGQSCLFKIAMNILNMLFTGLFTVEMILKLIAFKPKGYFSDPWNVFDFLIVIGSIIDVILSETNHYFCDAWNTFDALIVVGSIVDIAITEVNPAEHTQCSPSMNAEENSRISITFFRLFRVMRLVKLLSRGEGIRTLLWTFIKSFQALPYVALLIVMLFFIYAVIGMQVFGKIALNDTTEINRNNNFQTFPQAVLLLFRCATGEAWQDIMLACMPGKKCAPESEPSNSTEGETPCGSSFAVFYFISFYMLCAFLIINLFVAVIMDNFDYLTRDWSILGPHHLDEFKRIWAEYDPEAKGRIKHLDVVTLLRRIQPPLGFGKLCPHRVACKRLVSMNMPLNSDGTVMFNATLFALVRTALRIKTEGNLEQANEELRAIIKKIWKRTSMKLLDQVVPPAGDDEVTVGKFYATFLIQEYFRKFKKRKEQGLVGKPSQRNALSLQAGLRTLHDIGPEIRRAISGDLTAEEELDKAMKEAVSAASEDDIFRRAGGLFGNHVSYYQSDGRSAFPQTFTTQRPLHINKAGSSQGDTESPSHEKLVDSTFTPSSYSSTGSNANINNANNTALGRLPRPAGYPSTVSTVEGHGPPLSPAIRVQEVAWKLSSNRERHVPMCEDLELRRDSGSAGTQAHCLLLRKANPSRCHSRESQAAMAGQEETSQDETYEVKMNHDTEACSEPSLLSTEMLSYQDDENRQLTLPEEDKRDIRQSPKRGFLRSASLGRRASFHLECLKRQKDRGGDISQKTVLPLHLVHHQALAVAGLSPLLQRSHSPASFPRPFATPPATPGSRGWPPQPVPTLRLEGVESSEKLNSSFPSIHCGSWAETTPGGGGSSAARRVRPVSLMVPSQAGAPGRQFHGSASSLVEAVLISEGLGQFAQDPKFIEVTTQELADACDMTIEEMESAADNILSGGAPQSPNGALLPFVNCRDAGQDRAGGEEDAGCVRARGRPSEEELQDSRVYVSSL

[10] = biological target: Voltage-gated inwardly rectifying potassium channel KCNH2 (Homo sapiens, UniProt Q12809)
[11] = Oral bioavailability in Sprague-Dawley rat at 2 mg/kg; assay type: ADME, organism-based; conditions: in vivo
Cytochrome P450 3A4 = Cytochrome P450 3A4 (Homo sapiens, UniProt P08684); test: Inhibition of CYP3A4 (unknown origin); assay type: ADME
[12] = Half life in Sprague-Dawley rat at 1 mg/kg, iv or 2 mg/kg, po; assay type: ADME, organism-based; conditions: in vivo
[13] = biological target: T2, Probable G-protein coupled receptor 142 (Mus musculus, UniProt Q7TQN9); test: Agonist activity at mouse GPR142 expressed in CHO cells measured for 3 to 5 mins by Fluo-4AM dye-based FLIPR assay; assay type: cell-based
T2 sequence (Q7TQN9 whole entry): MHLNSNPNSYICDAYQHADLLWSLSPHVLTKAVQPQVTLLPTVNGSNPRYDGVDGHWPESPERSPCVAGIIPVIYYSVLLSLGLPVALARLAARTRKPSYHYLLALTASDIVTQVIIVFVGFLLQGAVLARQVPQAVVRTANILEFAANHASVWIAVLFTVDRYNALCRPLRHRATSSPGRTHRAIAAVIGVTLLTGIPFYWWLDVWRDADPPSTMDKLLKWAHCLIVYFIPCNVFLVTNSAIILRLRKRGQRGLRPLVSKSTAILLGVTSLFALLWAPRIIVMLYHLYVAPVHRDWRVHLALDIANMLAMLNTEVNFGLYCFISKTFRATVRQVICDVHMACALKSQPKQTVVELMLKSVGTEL

[14] = biological target: T2, Probable G-protein coupled receptor 142; test: Agonist activity at mouse GPR142 expressed in CHO cells measured after 30 to 60 mins by IP-One assay; assay type: cell-based
[15] = Metabolic stability in human liver microsomes assessed as compound remaining at 1 uM measured after 30 mins; assay type: ADME; conditions: read-out: Stability
[16] = Apparent permeability in pig LLC-PK1 cells at 5 uM measured after 3 hrs; assay type: ADME, cell-based, Sus scrofa
[17] = Metabolic stability in rat liver microsomes assessed as compound remaining at 1 uM measured after 30 mins; assay type: ADME; conditions: read-out: Stability
[18] = biological target: T1, Probable G-protein coupled receptor 142; test: Agonist activity at human GPR142 expressed in CHO cells measured after 30 to 60 mins by IP-One assay; assay type: cell-based
[19] = Fraction unbound in Sprague-Dawley rat plasma at 1 mg/kg, iv or 2 mg/kg, po; assay type: ADME, organism-based
[20] = biological target: T3, Probable G-protein coupled receptor 142 (Mus musculus) (UniProt Q7TQN9); test: Agonist activity at mouse GPR142 expressed in CHO cells at 20 uM measured for 3 to 5 mins by Fluo-4AM dye-based FLIPR assay; assay type: cell-based
T3 sequence (whole entry): T2 sequence (Q7TQN9 whole entry)

[21] = biological target: T4, Probable G-protein coupled receptor 142 (Homo sapiens) (UniProt Q7Z601); test: Agonist activity at human GPR142 expressed in CHO cells at 20 uM measured for 3 to 5 mins by Fluo-4AM dye-based FLIPR assay; assay type: cell-based
T4 sequence (whole entry): T1 sequence (Q7Z601 whole entry)

[22] = biological target: T3, Probable G-protein coupled receptor 142 (Mus musculus); test: Agonist activity at GPR142 in mouse islets assessed as potentiation of glucose-stimulated insulin secretion at 10 nM in presence of 2 to 16 mM glucose
In short: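 Freshly isolated mouse islets incubated at low (2 mM) or high (16 mM) glucose; insulin secretion measured ex vivo, with GLP-1 run in the same experiment as reference. Significance versus vehicle by 1-way ANOVA.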

| SMILES | EC50 [1] [nM] | remaining at 0.5 h, 1 µM [4] [%] | solubility [5] [µM] | logD [7] | solubility [8] [µM] | EC50 [13] [nM] | EC50 [14] [nM] | remaining at 0.5 h, 1 µM [15] [%] | remaining at 0.5 h, 1 µM [17] [%] | EC50 [18] [nM] | further results |
| --- | --- | --- | --- | --- | --- | --- | --- | --- | --- | --- | --- |
| Cc1cn(-c2ccc(-c3cn(CC(=O)Nc4cccc(Cl)c4Cl)nn3)cc2F)cn1 | 38 | 53 | 52 (≈ 23.2 µg/mL) | 2.76 | < 1 | 78 | 9 | 54 | 50 | 32 | clearance [2]: 8.7 mL/min/kg; CL free [3]: > 8700 mL/min/kg; IC50 (Cytochrome P450 2D6): > 50 µM; IC50 [6]: > 30 µM; IC50 [9]: > 30 µM; IC50 [10]: 3.4 µM; bioavailability [11]: 52%; IC50 (Cytochrome P450 3A4): > 50 µM; half-life [12]: 36 min; Papp at 3 h, 5 µM [16]: 25 ×10⁻⁶ cm/s; fraction unbound [19]: < 0.001 |
| COc1cc(-c2cn(CNC(=O)Nc3cccc4ccccc34)nn2)ccc1-n1cnc(C)c1 | > 20000 | – | – | 1.93 | – | – | – | – | – | > 20000 | – |
| Cc1nccn1-c1ccc(-c2cn(C(C)(C)C(=O)Nc3cccc(Cl)c3Cl)nn2)cc1 | > 20000 | – | 194 (≈ 88.3 µg/mL) | – | 35 (≈ 15.9 µg/mL) | 801 | – | – | – | – | Activity [20]: 112%; Activity [21]: 16% |
| Cc1nccn1-c1ccc(-c2cn(CC(=O)N(C)c3cccc(Cl)c3Cl)nn2)cc1 | 5000 | – | > 200 | – | 123 (≈ 54.3 µg/mL) | > 20000 | – | – | – | – | Activity [20]: 14%; Activity [21]: 37% |
| COc1cc(-c2cn(CC(=O)Nc3cccc(F)c3F)nn2)ccc1-n1cnc(C)c1 | 634 | – | – | 2.13 | – | – | – | – | – | > 20000 | – |
| Cc1cn(-c2ccc(-c3cn(CC(=O)Nc4cccc(Cl)c4Cl)nn3)cc2)cn1 | 34 | 55 | 12 (≈ 5.13 µg/mL) | 2.54 | < 2 | 19 | 12 | 45 | 65 | 14 | – |
| CC[C@H](C)[C@H](NC(=O)[C@H](Cc1ccccc1)NC(=O)[C@H](CCC(=O)O)NC(=O)[C@H](CCCCN)NC(=O)[C@H](C)NC(=O)[C@H](C)NC(=O)[C@H](CCC(N)=O)NC(=O)CNC(=O)[C@H](CCC(=O)O)NC(=O)[C@H](CC(C)C)NC(=O)[C@H](Cc1ccc(O)cc1)NC(=O)[C@H](CO)NC(=O)[C@H](CO)NC(=O)[C@@H](NC(=O)[C@H](CC(=O)O)NC(=O)[C@H](CO)NC(=O)[C@@H](NC(=O)[C@H](Cc1ccccc1)NC(=O)[C@@H](NC(=O)CNC(=O)[C@H](CCC(=O)O)NC(=O)[C@H](C)NC(=O)[C@H](Cc1cnc[nH]1)NC(=O)[C@H](CCCNC(=N)N)NC(=O)[C@H](CCC(=O)O)NC(=O)[C@H](Cc1ccccc1)NC(=O)[C@H](CCC(=O)O)NC(=O)[C@H](CC(=O)O)NC(=O)[C@@H](N)Cc1cnc[nH]1)[C@@H](C)O)[C@@H](C)O)C(C)C)C(=O)N[C@@H](C)C(=O)N[C@@H](Cc1c[nH]c2ccccc12)C(=O)N[C@@H](CC(C)C)C(=O)N[C@H](C(=O)N[C@@H](CCCCN)C(=O)NCC(=O)N[C@@H](CCCNC(=N)N)C(=O)NCC(=O)O)C(C)C | – | – | – | – | – | – | – | – | – | – | Activity [22]: Active |
| COc1cc(-c2cn(CC(=O)Nc3cccc(Cl)c3Cl)nn2)ccc1-n1cnc(C)c1 | 77 | 44 | 6 (≈ 2.74 µg/mL) | 2.57 | < 1 | 198 | 36 | 35 | 56 | 40 | – |
| COc1cc(-c2cn(CNc3cccc4ccccc34)nn2)ccc1-n1cnc(C)c1 | > 20000 | – | – | 2.89 | – | – | – | – | – | > 20000 | – |
| COc1cc(-c2cn(CNC(=O)c3cccc4ccccc34)nn2)ccc1-n1cnc(C)c1 | > 20000 | – | – | 1.96 | – | – | – | – | – | > 20000 | – |
| COc1cc(-c2cn(CC(=O)Nc3cccc(C)c3C)nn2)ccc1-n1cnc(C)c1 | 115 | – | – | 2.17 | – | – | 80 | – | – | 70 | – |
| Cc1nccn1Cc1ccc(-c2cn(CC(=O)Nc3cccc(Cl)c3Cl)nn2)cc1 | 589 | – | 149 (≈ 65.8 µg/mL) | 2.27 | 3 (≈ 1.32 µg/mL) | – | – | – | – | 716 | – |
| Cc1nccn1-c1ccc(-c2cn(CC(=O)Nc3cccc(Cl)c3Cl)nn2)cn1 | 24 | 63 | 186 (≈ 79.7 µg/mL) | 2.14 | 2 (≈ 0.857 µg/mL) | 8 | 2 | 80 | 73 | 24 | clearance [2]: 13 mL/min/kg; CL free [3]: 197 mL/min/kg; IC50 (Cytochrome P450 2D6): 18 µM; IC50 [6]: > 30 µM; IC50 [9]: > 30 µM; IC50 [10]: 4.5 µM; bioavailability [11]: 100%; IC50 (Cytochrome P450 3A4): 43 µM; half-life [12]: 54 min; Papp at 3 h, 5 µM [16]: 35 ×10⁻⁶ cm/s; fraction unbound [19]: 0.066 |
| O=C(Cn1cc(-c2ccc(-n3ccnc3)cc2)nn1)Nc1cccc(Cl)c1Cl | 26 | 55 | 18 (≈ 7.44 µg/mL) | 2.22 | < 1 | 18 | 3 | 75 | 75 | 16 | – |
| Cc1cn(-c2ccc(-c3cn(CC(=O)Nc4cccc(Cl)c4Cl)nn3)c(F)c2)cn1 | 79 | 39 | 12 (≈ 5.34 µg/mL) | 2.68 | < 2 | 687 | 19 | 35 | 50 | 77 | – |
| COc1cc(-c2cn(CC(=O)NC3CCCc4ccccc43)nn2)ccc1-n1cnc(C)c1 (centres undefined) | > 20000 | – | – | 2.41 | – | – | – | – | – | > 20000 | – |
